Screening data deposited in PubChem by several laboratories.
FXN GAA850 act = FXN promoter activators, primary screen, cell-based, luciferase luminescence, HEK293 lucGAA850 | HEK293 lucGAA850 FXN promoter luciferase reporter, 24 h; percent of 10 µM SAHA response | activation, % at 6 µM | hit rate 0.56% among 360,000 | AID 540364, 2011;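 active = activation above the average of all compounds screened plus 3 SD, cutoff fixed separately per campaign, cut at about 7.5% in these data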;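 also: 0% = DMSO wells and 100% = 10 µM SAHA wells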
NR2E3 ag-1 = inhibitors of NR2E3-RetCOR corepressor binding, primary screen, NR2E3 agonist project, biochemical, TR-FRET, GST-NR2E3, biotin-RetCOR; Photoreceptor-specific nuclear receptor (Homo sapiens), Q9Y5X4; 1536-well; inhibition of corepressor binding, % at 4.78 µM; hit rate 0.12% among 320,000;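 active = percent inhibition above the cutoff of mean plus 3 SD of all tested compounds, set per screening campaign, cut at about 20% in these data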;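 also: 0% = DMSO wells and 100% = biotin wells as full block of FRET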
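Material: NR2E3–RetCOR corepressor complex / Amount: 1.35 nM GST-NR2E3 / Medium: Tris pH 7.5 / Compound: single nominal compound dose of 4.8 µM / Incubation: 5 h at 4 °C / Technique: TR-FRET, Eu(K)-anti-GST donor, streptavidin-D2 acceptor, ex 340, em 617/671 nm / Read-out basis: percent loss of FRET ratio relative to control wells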
HIV Env fusion = inhibitors of HIV-1 Env-driven cell-cell fusion, primary screen, HeLa-JRFL effector, CEM21 target cells, luciferase. inhibition, % at 12.3 µM. hit rate 1.1% among 360,000. AID 651610, 2012;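 active = mean replicate inhibition score of at least 50 and every replicate individually at or above 50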;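 also: 0% = plate neutral controls and 100% = maraviroc near 300 nM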
GalR3 antag = GalR3 antagonists in HEK293 cells, primary screen, cell-based, fluorescence readout; Galanin receptor type 3 (Homo sapiens), O60755; HEK293 GalR3-CNG cAMP membrane potential fluorescence; galR3 body fused to GalR1 C-terminus; inhibition, % at 3 µM; hit rate 0.44% among 360,000;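 active = inhibition above the screen-wide average plus 3 SD, cut at about 13% in these data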;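 also: forskolin and galanin both at EC90 stimulate the cells; cAMP rise reported by CNG channel membrane potential dye signal; 0% = forskolin plus galanin with DMSO and 100% = forskolin alone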
Target sequence (O60755 1-299 limits assumed): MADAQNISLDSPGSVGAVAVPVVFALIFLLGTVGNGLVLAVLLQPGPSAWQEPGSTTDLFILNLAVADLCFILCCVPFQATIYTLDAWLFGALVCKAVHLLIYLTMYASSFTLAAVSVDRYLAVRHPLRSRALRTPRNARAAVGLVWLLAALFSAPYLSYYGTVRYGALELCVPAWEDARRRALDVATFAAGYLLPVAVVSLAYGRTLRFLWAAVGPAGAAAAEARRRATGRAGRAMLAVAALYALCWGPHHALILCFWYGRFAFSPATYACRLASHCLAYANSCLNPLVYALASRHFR
V-ATPase pHluor = regulators of yeast V-ATPase proton pumping, primary screen, pHLuorin cytosolic pH fluorescence; S. cerevisiae; response, % at 10 µM; hit rate 0.37% among 350,000; AID 504577, 2011; in the data active = response mostly above about 7.3%, no sharp cut-off; inactive = mostly below about 5.4%; also: actives read high
NR2E3 ag-2 = NR2E3 agonists in two-hybrid cells, primary screen, cell-based, luminescence, CHO-S, Gal4-NCOR/VP16-NR2E3 | inhibition of corepressor binding, % at 3.98 µM | hit rate 0.35% among 360,000 | Photoreceptor-specific nuclear receptor (Homo sapiens), Q9Y5X4 | luciferase | AID 602229, 2012;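 active = inhibition above the mean of all tested compounds plus 3 SD, cut at about 70% in these data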;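 also: 0% = DMSO with NR2E3 transfected cells and 100% = cells lacking NR2E3 construct; higher means lower luciferase signal from less NR2E3 corepressor binding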
* = called active by the depositor; ? = inconclusive; nt = no result given; [ ] = another dose, or the depositor's remark. In the library only some 2.2% were active in any assay of this set; here they are far more common.

SMILES	FXN GAA850 act	NR2E3 ag-1	HIV Env fusion	GalR3 antag	V-ATPase pHluor	NR2E3 ag-2
CCOCC(=O)Nc1c(C(=O)N2CCN(c3ncccn3)CC2)oc2ccccc12	2.0	0.4	-1.6	-6.2	9.9	-12.9
O=C(Nc1cc2c3c(c1)CC(=O)N3CCC2)c1ccc(Cl)cc1	2.1	1.1	84.6*	-1.8	1.7	-2.0
COc1ccc(Nc2nc3ccccc3c(=O)[nH]2)cc1	1.0	3.5	-2.8	-4.5	-1.4	-21.1
CCNC(=O)C[C@H]1CC[C@@H]2[C@H](COc3ccc(NC(=O)Cc4cccs4)cc3C(=O)N2C)O1	nt	nt	-5.1[16.7 µM]	nt	nt	nt
Cc1noc(C)c1S(=O)(=O)N(C)C[C@H]1Oc2ccc(N(C)C)cc2CC(=O)N([C@H](C)CO)C[C@H]1C	nt	nt	0.8[16.7 µM]	nt	nt	nt
COc1ccc(/C=N/Nc2ccc(C(=O)O)cc2)cc1OC	7.2	-7.0	-10.4	11.1	2.4	-116.8
CC(=O)Nc1ccc(NC(=O)C(C)OC(=O)c2cccc(S(=O)(=O)N3CCCCC3)c2)cc1 (stereo not drawn)	-1.8	-0.5	-17.1	-1.0	3.8	3.9
CN(C(=O)c1ccc(NC(=O)Cc2cccc(NC(=O)C3CCCN(C(=O)CCc4ccccc4)C3)c2)cc1)C1CCCC1 (stereo not drawn)	-1.9	0.4	10.3	-4.4	-3.0	-24.6
C[C@@H]1CN(C(=O)c2nc3ccc(Cl)cn3c2CN2CCc3sccc3C2)C[C@H](C)O1	1.1	-1.7	10.0	0.2	13.4*	3.4
C[C@H]1CN([C@@H](C)CO)C(=O)c2cc(NS(=O)(=O)c3cn(C)cn3)ccc2O[C@H]1CN(C)Cc1ccc(C(F)(F)F)cc1	nt	nt	-0.8[16.7 µM]	nt	nt	nt
COc1ccc(CC(N)c2csc(NC(=O)Nc3cccc(C(F)(F)F)c3)n2)cc1 (stereo not drawn)	0.8	nt	?	-8.4	nt	-2.2
CN(C)CC(=O)Nc1ccc2c(c1)[C@H]1C[C@H](CC(=O)NCc3cccc(F)c3)O[C@@H](CO)[C@H]1O2	nt	nt	64.5*[16.7 µM]	nt	nt	nt
Cc1cc(C(=O)NCc2cc(C)n(C)n2)sc1-c1ccccc1	1.8	-2.1	55.9*	-9.4	4.4	38.6
O=C(C[C@@H]1C[C@@H]2c3cc(NC(=O)C4CCC4)ccc3O[C@@H]2[C@@H](CO)O1)NCC(F)(F)F	nt	nt	89.7*[16.7 µM]	nt	nt	nt
CCCC#Cc1ccc2c(c1)O[C@H](CN(C)C(=O)c1ccccc1)[C@H](C)CN([C@@H](C)CO)S2(=O)=O	nt	nt	15.0[16.7 µM]	nt	nt	nt
Cc1cc(S(=O)(=O)c2ccc([N+](=O)[O-])cn2)ccc1Br	-3.8	0.4	-90.1	-4.8	8.7*	-11.9
C[C@@H]1CCCCO[C@@H](CN(C)S(=O)(=O)c2cccs2)[C@@H](C)CN([C@@H](C)CO)C(=O)c2cc(NC(=O)c3ccncc3)ccc2O1	nt	nt	-22.7[16.7 µM]	nt	nt	nt
COc1ccc(S(=O)(=O)Nc2ccc3c(c2)CC(=O)N([C@H](C)CO)C[C@H](C)[C@H](CN(C)S(=O)(=O)c2ccc(Cl)cc2)O3)cc1	nt	nt	72.8*[16.7 µM]	nt	nt	nt
Cc1ccccc1-c1cnc2c(c1)C(=O)N([C@@H](C)CO)C[C@H](C)[C@@H](CN(C)C(=O)c1ccncc1)O2	nt	nt	-1.4[16.7 µM]	nt	nt	nt
C[C@H](CO)N1C[C@H](C)[C@@H](CN(C)C(=O)Nc2cccc3ccccc23)Oc2c(NC(=O)Nc3ccc(F)cc3)cccc2C1=O	nt	nt	0.6[16.7 µM]	nt	nt	nt
Cc1noc(C)c1S(=O)(=O)N(C)C[C@@H]1Oc2ccc(NC(=O)Nc3cccc4ccccc34)cc2CC(=O)N([C@H](C)CO)C[C@@H]1C	nt	nt	78.7*[16.7 µM]	nt	nt	nt
C[C@]12C(=O)N(c3ccccc3)C(=O)N1[C@@H]1c3ccccc3OC[C@@H]1[C@H]2c1ccccc1	-2.6	-1.4	-6.6	-7.9	-1.7	3.9
C[C@@H]1CN([C@@H](C)CO)S(=O)(=O)c2ccc(C#CC3CC3)cc2O[C@H]1CN(C)C(=O)CC1CC1	nt	nt	-14.6[16.7 µM]	nt	nt	nt
